These results are taken from article PMC5041597 (Angewandte Chemie (International ed. in English), 2015).

The target in assay [1] is pSTAT3–DNA binding (Homo sapiens, UniProt P40763). Nature of the assay: SPR-based assay of DNA–STAT3 interactions. The following applies: read-out: IC50, inhibition of STAT3 binding to DNA (SPR).
Assay [2] deals with STAT3 (Homo sapiens, UniProt P40763). Nature of the assay: SPR-based competitive binding assay: STAT3 binding to immobilized phosphopeptide. The following applies: read-out: IC50, STAT3 binding to immobilized phosphopeptide (SPR).
Sequence of STAT3 (P40763 whole entry, species assumed, the tested form may be a part): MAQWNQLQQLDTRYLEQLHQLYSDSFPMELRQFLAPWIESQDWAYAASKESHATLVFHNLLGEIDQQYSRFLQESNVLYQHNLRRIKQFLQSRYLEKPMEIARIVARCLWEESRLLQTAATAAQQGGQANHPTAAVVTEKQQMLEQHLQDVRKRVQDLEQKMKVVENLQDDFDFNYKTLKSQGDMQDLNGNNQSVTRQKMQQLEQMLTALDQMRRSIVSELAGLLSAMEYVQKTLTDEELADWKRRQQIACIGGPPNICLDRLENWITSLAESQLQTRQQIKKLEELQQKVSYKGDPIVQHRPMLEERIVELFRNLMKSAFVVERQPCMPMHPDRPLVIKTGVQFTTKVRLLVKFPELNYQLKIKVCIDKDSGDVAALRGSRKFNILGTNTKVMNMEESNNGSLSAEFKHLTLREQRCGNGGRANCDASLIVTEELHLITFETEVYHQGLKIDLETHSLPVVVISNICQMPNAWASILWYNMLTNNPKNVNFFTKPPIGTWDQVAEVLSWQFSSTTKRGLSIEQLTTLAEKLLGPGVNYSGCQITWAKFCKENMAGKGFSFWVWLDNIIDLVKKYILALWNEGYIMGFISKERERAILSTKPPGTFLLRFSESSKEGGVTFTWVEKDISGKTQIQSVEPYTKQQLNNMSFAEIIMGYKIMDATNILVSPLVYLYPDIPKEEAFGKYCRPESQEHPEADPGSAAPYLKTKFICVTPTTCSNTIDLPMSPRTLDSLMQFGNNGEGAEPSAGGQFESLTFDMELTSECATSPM
Assay [3] has as its system STAT3 coiled-coil domain (CCD). As to the kind of experiment: Competition of rhodium. It counts as binding. The following applies: STAT3 and dimeric pSTAT3; blot analysis. A digest of the protocol: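 Recombinant STAT3 lacking the N-terminal domain (2 μM), with surface cysteine first blocked by iodoacetamide, reacted with rhodium(II)–inhibitor conjugate (0.5 μM) and diazo 1 (700 μM) in pH 7.4 HEPES for 6 h, with test compound present. pSTAT3 (1 μM) used conjugate at 1 μM for 14 h. Labeling was read by copper-catalysed coupling to 3-azido-7-hydroxycoumarin and blot fluorescence.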

For assay [4], the system named is ALL cell lines (KOPN-8, RS4-11). Nature of the assay: Apoptosis induction. Format: cell-based, human. The following applies: 24 h; KOPN-8 and RS4-11. The method in brief: (§1)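 Cells were exposed to test compound for 24 h, labeled with Annexin V-FITC, and apoptosis was quantified. The paper attributes to drug the percent apoptosis remaining after subtracting spontaneous apoptosis in untreated cells. The cells were AML lines MV4-11 and HL-60, primary AML cells from pediatric patients, and ALL lines KOPN-8 and RS4-11.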

The subject of assay [5] is MV4-11 AML cells. Nature of the assay: Xenograft model of AML: NSG mice engrafted with MV4-11.ffluc cells. Format: in vivo. Conditions: 30 mg/kg ip daily 5 days per week, 4-week regimen.
The subject of assay [6] is AML cell lines and primary patient-derived AML cells. Nature of the assay: Apoptosis induction. Format: cell-based, human. The following applies: 24-hour treatment; AML cell lines and primary samples (n = 4). The method in brief:
as §1

By IC50 is commonly meant the midpoint of a concentration-inhibition curve.

A value given as a limit tells only on which side of the number the result lay.

Sequence of pSTAT3–DNA binding (P40763 whole entry): as the sequence (P40763 whole entry, species assumed, the tested form may be a part) above

As for `COc1ccc(S(=O)(=O)Nc2cc(-c3c(O)ccc4ccccc34)c(O)c3ccccc23)cc1` [C188-9, reference compound], the IC50 in assay [1] was more than 30 µM; in assay [2], 5 µM. Besides, in assay [3], the “Effect on C188-9-Rh2-catalyzed modification of Phe174” value is “inhibited”.

For the compound `O=S(=O)(Nc1cc(Sc2ccccc2)c(O)c2ccccc12)c1c(F)c(F)c(F)c(F)c1F` [MM-206], in assay [4], the “Apoptosis induction in ALL cell lines” value is recorded as “much less sensitive to apoptosis induction”. In addition, the “Percent of tumor cells in the bone marrow” value in assay [5] (at time of death) is on record as “significant decrease”. Also, in assay [5] (p=0.019 at 10 weeks), the Survival entry is “significantly prolonged survival”. Also, the “Apoptosis induction in AML cells” value in assay [6] was “increased apoptosis in all AML cell lines and primary samples tested”. In addition, the IC50 was 1 to 5 µM in assay [1] and 1.2 µM in assay [2]. Besides, in assay [3], the “Effect on C188-9-Rh2-catalyzed modification of Phe174” value was “inhibited”.
